Hits are enriched below; roughly 2.3% of the tested compounds scored in any of these assays.
PAX8 reporter – PAX8 transcriptional activity inhibition | RMG-I TPO-luciferase reporter, SteadyGlo, 24 h | AID 652154 | 360,000 tested, 1.2% active | inhibition, % at 12.6 µM;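 active = mean replicate inhibition at least 60% with every replicate also reaching 60%; inconclusive = only one of the two criteria is met; inactive = mean below 60% and not all replicates reaching 60%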;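 also: luciferase light reporting Pax8 driven TPO promoter activity; plate controls were median of neutral control wells for no effect and mitoxantrone controls for full effect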
HIV Env fusion – inhibitors of HIV Env-mediated cell fusion | HeLa-JRFL Env/CEM21 cell fusion, luciferase | inhibition, % at 12.3 µM | 360,000 tested, 1.1% active | AID 651610;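 active = mean replicate inhibition score of at least 50 and every replicate individually at or above 50; inconclusive = only one of the two criteria met; inactive = mean below 50 and not all replicates reaching 50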;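 also: 0% = plate neutral controls and 100% = maraviroc near 300 nM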
FN deposit inh – fibronectin deposition inhibition; inhibition, % at 12.6 µM; AH1F fibroblasts, Alexa488-fibronectin deposition fluorescence, overnight; 350,000 tested, 0.086% active;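 active = mean inhibition across replicates of 30% or more, regardless of how many single replicates reach that level; inconclusive = mean under 30% yet at least half of replicates reach 30%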;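 also: positive control wells lacked labelled fibronectin entirely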
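Material: AH1F fibroblast monolayer depositing Alexa488-labelled fibronectin into matrix | Input: 10000 AH1F cells/well | Medium: DMEM plus 2% serum, read in PBS | Reagent: Alexa488-fibronectin, 24 nM final in well | Compound dosing: One dose per compound, pinned | Schedule: 1 h adhesion, overnight exposure | Measured by: Fluorescence at 485 nm excitation, 525 nm emission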
F508del corr – correctors of CFTR F508del function in bronchial epithelial cells; CFBE cells, YFP halide quenching; stimulated with forskolin plus potentiator P3; % fluorescence drop versus neutral controls; activity (quench increase), % at 7.58 µM; 350,000 tested, 0.36% active;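 active = mean added fluorescence quench of at least 8% versus neutral control, with both replicates also reaching 8%; inconclusive = only one of the mean or replicate conditions met; inactive = mean below 8% and not both replicates reaching 8%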;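 also: cells transiently co-express mutant CFTR-F508del with the halide-sensitive YFP; corrector assay measuring rescue of mutant channel to the surface after 24 h compound exposure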
PGC1a acetyl inh – lowers PGC1a acetylation signal in U2OS cells; AID 651687; 350,000 tested, 0.17% active; inhibition, % at 15.6 µM; AlphaScreen anti-acetyl-lysine; with virally co-expressed GCN5 acetyltransferase;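 active = every replicate shows inhibition of at least 40%; inconclusive = mean inhibition at least 40% but some replicate below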;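 also: 0% = neutral control wells and 100% = positive control wells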
EWS-Fli inh – inhibitors of EWS/Fli oncoprotein transcriptional activity | A673 NR0B1-luciferase reporter, viability-normalised | inhibition, % at 12.6 µM | 350,000 tested, 0.67% active;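 active = mean inhibition of at least 50% after viability correction, with every replicate also passing that limit; inconclusive = mean reaches 50% but only one of two replicates passes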;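 also: firefly luciferase signal divided by Alamar Blue viability fluorescence both relative to DMSO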
* = called active by the depositor; [ ] = remark or other dose.

CC(=O)Oc1ccc2ccccc2c1C(NC(=O)Cc1ccccc1)c1ccc(Cl)cc1 (stereo not drawn) was read as PAX8 reporter 85*, HIV Env fusion -94, FN deposit inh -2 and PGC1a acetyl inh -17.
`CS(=O)(=O)Nc1ccc2c(c1)[C@H]1C[C@H](CC(=O)NCc3ccc(-c4ccccc4)cc3)O[C@H](CO)[C@H]1O2` gave PAX8 reporter 24, HIV Env fusion 78*[16.7 µM], FN deposit inh -9, F508del corr -1, PGC1a acetyl inh -1 and EWS-Fli inh 8.
`C=CCNS(=O)(=O)c1cccc2cc(C(=O)O)c(O)cc12` gave PAX8 reporter -2, HIV Env fusion -14, FN deposit inh 3 and PGC1a acetyl inh 95*.
Screening Cn1c(=O)oc2cc(S(=O)(=O)N3CCCc4ccccc43)ccc21 returned PAX8 reporter 53, HIV Env fusion 17, FN deposit inh 1, F508del corr 4, PGC1a acetyl inh -1 and EWS-Fli inh 59*.
CC(=O)CSc1ccc(-c2nc3ccccc3[nH]2)cn1 was read as PAX8 reporter -9, HIV Env fusion -35, FN deposit inh -9, F508del corr -2 and EWS-Fli inh 29.
O[C@@H]1[C@@H](O)C=C2CCN3Cc4cc5c(cc4[C@H]1C23)OCO5 (stereo partly drawn) was read as PAX8 reporter 102*, FN deposit inh 2, F508del corr -5 and EWS-Fli inh 44.
For Nc1ccccc1C#CC(=O)c1ccccc1 the results were PAX8 reporter 10, HIV Env fusion -105, FN deposit inh -47, F508del corr -5 and EWS-Fli inh 67*.
For O=C(Nc1cccc(Cl)c1)N[C@H]1CC[C@H](CCNC(=O)C2CCCCC2)O[C@H]1CO the results were PAX8 reporter 16, HIV Env fusion 1[16.7 µM], FN deposit inh -9, F508del corr 0, PGC1a acetyl inh -1 and EWS-Fli inh -3.
For CO[C@H]1CN(C)C(=O)c2cc(NC(=O)c3ccccc3)ccc2OC[C@@H](C)N(C(=O)C2CC2)C[C@H]1C the results were HIV Env fusion -10[16.7 µM], FN deposit inh -2, F508del corr 0, PGC1a acetyl inh -1 and EWS-Fli inh -1.
`C=CCn1c(C)c(/C=C/c2cc[n+](C)cc2)c2ccccc21` gave PAX8 reporter 53, HIV Env fusion 17, FN deposit inh -133, F508del corr 3 and EWS-Fli inh 4.
`COc1ccc2c3c(n(C)c2c1)[C@@H](CO)N(CC1CCOCC1)CC31CN(C(C)=O)C1` gave F508del corr 1, PGC1a acetyl inh 6 and EWS-Fli inh -10.
For O=C1N[C@@H](Cc2ccccc2)COCc2cnnn2CC[C@H]1Cc1cccc(F)c1 the results were FN deposit inh 1.
Screening Cc1noc(C)c1S(=O)(=O)Nc1ccc2c(c1)C(=O)N([C@H](C)CO)C[C@@H](C)[C@@H](CN(C)Cc1ccc(Oc3ccccc3)cc1)O2 returned F508del corr -2, PGC1a acetyl inh -12 and EWS-Fli inh 67*.
COc1cccc(-c2ccc3c(c2)[C@@H]2[C@@H](CCN2S(=O)(=O)c2ccccc2F)[C@H](CO)N3C)c1 was read as PAX8 reporter -3, FN deposit inh 2, F508del corr -1, PGC1a acetyl inh 9 and EWS-Fli inh -8.
Screening CCOC(=O)C1=C[C@@H](CC)N(S(=O)(=O)c2ccc(C)cc2)[C@H]1c1ccccc1 returned PAX8 reporter 23, HIV Env fusion -1, FN deposit inh -5, F508del corr 0, PGC1a acetyl inh -10 and EWS-Fli inh -4.
CC1=C(C(=O)NC(C)C)C2(CCC(C)CC2)OC1=O (stereo not drawn) was read as PAX8 reporter -6, HIV Env fusion 61*, FN deposit inh 2, F508del corr 4 and EWS-Fli inh 6.
For Cc1ccc(-n2c(=O)c3ccc(C(=O)NCc4ccco4)cc3n(Cc3ccccc3C#N)c2=O)cc1 the results were PAX8 reporter 76*, HIV Env fusion -4, FN deposit inh 2 and EWS-Fli inh 6.
`COc1ccc(CCn2c(C3CCCCC3)nc3c(c(=O)c4ccccc4n3C)c2=O)cc1OC` gave PAX8 reporter 34, HIV Env fusion -24, FN deposit inh 1, F508del corr -3, PGC1a acetyl inh -61 and EWS-Fli inh 5.
For COc1ccc(OC)c(N=C2C(=O)Nc3ccccc32)c1 the results were PAX8 reporter -4, HIV Env fusion -44, FN deposit inh 3 and PGC1a acetyl inh 0.
`Cc1cc(C(=O)Nc2ccc3c(c2)C(=O)N(C)[C@@H]2CC[C@@H](CC(=O)NCc4ccc(-c5ccccc5)cc4)O[C@@H]2CO3)no1` gave PAX8 reporter 35, HIV Env fusion 2[16.7 µM], FN deposit inh 0 and EWS-Fli inh 6.
For O=C(Nc1cccc(F)c1)N1CCCCN2[C@H](CO)[C@H](c3ccc(-c4ccccc4F)cc3)[C@H]2C1 the results were PAX8 reporter inconclusive, F508del corr -1, PGC1a acetyl inh -13 and EWS-Fli inh 59*.
For COC(=O)c1ccc2nc(NC(=O)CSCC(=O)OCC(=O)c3ccccc3)sc2c1 the results were PAX8 reporter -7, HIV Env fusion 15, FN deposit inh 6, F508del corr 1, PGC1a acetyl inh -2 and EWS-Fli inh -18.
`c1ccc(CSc2nnc(Cc3ccccn3)o2)cc1` gave PAX8 reporter 65*, HIV Env fusion -22 and FN deposit inh 5.
